In ChEMBL document CHEMBL3244344, “Nucleoside conjugates as potential antitumor agents. 2. Synthesis and biological activity of 1-(beta-D-arabinofuranosyl)cytosine conjugates of prednisolone and prednisone” (J Med Chem, 1979):

Tests used:
[1] = test system: L1210; test: Cytotoxicity against mouse L1210 cells assessed as growth inhibition measured at 72 hrs by trypan blue exclusion assay; assay type: functional; conditions: L1210, 72 h, read-out: ED50 (the source's name)
Summary of the method: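 L1210 mouse lymphoid leukemia cells seeded at 2–3 × 10⁵ cells/mL in RPMI 1640 + 10% fetal calf serum with compound (from Me2SO stock, final Me2SO 0.5%, compound 100 μM or lower). Viable cells counted by 0.05% Trypan blue exclusion in a hemocytometer at 24, 48, 72 h. Treated/untreated density ratio. ED50 at 72 h interpolated from response curves of three separate experiments.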

[2] = test system: L1210; test: Antitumor activity against mouse L1210 cells allografted in C3D2F1/J mouse assessed as median survival time at 25 mg/kg, ip qd administered for 5 days (reference value: 9 days); assay type: functional; conditions: route intraperitoneal
[3] = test system: L1210; test: Antitumor activity against mouse L1210 cells allografted in C3D2F1/J mouse assessed as median survival time at 50 mg/kg, ip qd administered for 5 days (reference value: 9 days); assay type: functional; conditions: route intraperitoneal
[4] = test system: L1210; test: Antitumor activity against mouse L1210 cells allografted in C3D2F1/J mouse assessed as median survival time at 75 mg/kg, ip qd administered for 5 days (reference value: 9 days); assay type: functional; conditions: route intraperitoneal
[5] = test system: L1210; test: Antitumor activity against mouse L1210 cells allografted in C3D2F1/J mouse assessed as median survival time at 100 mg/kg, ip qd administered for 5 days (reference value: 9 days); assay type: functional; conditions: route intraperitoneal
[6] = test system: L1210; test: Antitumor activity against mouse L1210 cells allografted in C3D2F1/J mouse assessed as increase in life span at 25 mg/kg, ip qd administered for 5 days relative to control; assay type: functional; conditions: 120 h, route intraperitoneal
[7] = test system: L1210; test: Antitumor activity against mouse L1210 cells allografted in C3D2F1/J mouse assessed as increase in life span at 50 mg/kg, ip qd administered for 5 days relative to control; assay type: functional; conditions: 120 h, route intraperitoneal
[8] = test system: L1210; test: Antitumor activity against mouse L1210 cells allografted in C3D2F1/J mouse assessed as increase in life span at 75 mg/kg, ip qd administered for 5 days relative to control; assay type: functional; conditions: 120 h, route intraperitoneal
[9] = test system: L1210; test: Antitumor activity against mouse L1210 cells allografted in C3D2F1/J mouse assessed as increase in life span at 100 mg/kg, ip qd administered for 5 days relative to control; assay type: functional; conditions: 120 h, route intraperitoneal
[10] = test system: Mus musculus; test: Toxicity in C3D2F1/J mouse allografted with mouse L1210 cells assessed as body weight change at 25 mg/kg, ip qd administered for 5 days measured on day 8 (reference value: 1.81 +/- 0.79 g); assay type: organism-based; design: dose 25 mg/kg, route intraperitoneal; conditions: in vivo, 120 h
[11] = test system: Mus musculus; test: Toxicity in C3D2F1/J mouse allografted with mouse L1210 cells assessed as body weight change at 50 mg/kg, ip qd administered for 5 days measured on day 8 (reference value: 1.81 +/- 0.79 g); assay type: organism-based; design: dose 50 mg/kg, route intraperitoneal; conditions: in vivo, 120 h
[12] = test system: Mus musculus; test: Toxicity in C3D2F1/J mouse allografted with mouse L1210 cells assessed as body weight change at 75 mg/kg, ip qd administered for 5 days measured on day 8 (reference value: 1.81 +/- 0.79 g); assay type: organism-based; design: dose 75 mg/kg, route intraperitoneal; conditions: in vivo, 120 h
[13] = test system: Mus musculus; test: Toxicity in C3D2F1/J mouse allografted with mouse L1210 cells assessed as body weight change at 100 mg/kg, ip qd administered for 5 days measured on day 8 (reference value: 1.81 +/- 0.79 g); assay type: organism-based; design: dose 100 mg/kg, route intraperitoneal; conditions: in vivo, 120 h
[14] = Drug degradation assessed as ara-C formation at 5 umol at pH 9 after 24 hrs by UV analysis in presence of Crotalus adamanteus 5'-nucleotidase; assay type: physicochemical; conditions: buffer, pH 9, 24 h
Summary of the method: (§1)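 Crude Crotalus adamanteus venom: 5 μmol conjugate in Tris-HCl buffer (pH 8.8) with 2.5 mg venom, 0.5 mL total, incubated 37 °C for 24 h. Products were resolved by paper chromatography alongside authentic markers.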

[15] = Drug degradation assessed as steroid formation at 5 umol at pH 9 after 24 hrs by UV analysis in presence of Crotalus adamanteus 5'-nucleotidase; assay type: physicochemical; conditions: buffer, pH 9, 24 h; summary of the method: as §1
[16] = Hydrolytic stability of the compound assessed as remaining compound level at 5 umol at pH 4.8 at 25 degC after 24 hrs by UV analysis in presence of wheat germ acid phosphatase; assay type: physicochemical; conditions: read-out: Stability
Summary of the method: (§2)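 5 μmol conjugate in NaOAc buffer (pH 4.8) with 3 mg crude wheat germ acid phosphatase, 0.5 mL total, held at 25 °C for 24 h. Products were separated by paper chromatography against authentic markers.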

[17] = Hydrolytic stability of the compound at 5 umol at pH 8 at 25 degC after 24 hrs by UV analysis in presence of bacterial alkaline phosphatase; assay type: physicochemical; conditions: isolated protein, pH 8, 24 h
Summary of the method: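 5 μmol conjugate in Tris-HCl (pH 8.0) with bacterial alkaline phosphatase suspension, 0.5 mL total, incubated at 25 °C for 24 h. Paper chromatography against authentic markers.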

[18] = Metabolic stability in baboon plasma assessed as remaining compound level at 5 umol at 37 degC after 24 hrs by UV analysis; assay type: ADME, cell-free; conditions: papio anubis, read-out: Stability
Summary of the method: (§3)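 5 μmol conjugate in 0.5 mL fresh baboon plasma, incubated at 37 °C for 24 h. Intact conjugate and products were separated by paper chromatography with authentic markers.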

[19] = Drug degradation assessed as compound hydrolysis at 5 umol at pH 4.8 at 25 degC after 24 hrs by UV analysis in presence of wheat germ acid phosphatase; assay type: physicochemical; conditions: read-out: Drug degradation; summary of the method: as §2
[20] = Drug degradation in baboon plasma at 5 umol at 37 degC after 24 hrs by UV analysis; assay type: ADME, cell-free; conditions: papio anubis, read-out: Drug degradation; summary of the method: as §3
[21] = test system: L1210; test: Antitumor activity against mouse L1210 cells allografted in C3D2F1/J mouse assessed as median survival time at 27 mg/kg, ip qd administered for 5 days (reference value: 10 days); assay type: functional; conditions: route intraperitoneal
[22] = test system: L1210; test: Antitumor activity against mouse L1210 cells allografted in C3D2F1/J mouse assessed as increase in life span at 27 mg/kg, ip qd administered for 5 days relative to control; assay type: functional; conditions: 120 h, route intraperitoneal
[23] = test system: Mus musculus; test: Toxicity in C3D2F1/J mouse allografted with mouse L1210 cells assessed as body weight change at 27 mg/kg, ip qd administered for 5 days measured on day 8 (reference value: 1.81 +/- 0.79 g); assay type: organism-based; design: dose 27 mg/kg, route intraperitoneal; conditions: in vivo, 120 h

**Q.** With C[C@]12C=CC(=O)C=C1CC[C@@H]1[C@@H]2[C@@H](O)C[C@@]2(C)[C@H]1CC[C@]2(O)C(=O)CO[P+]([O-])(O)OC[C@H]1O[C@@H](n2ccc(N)nc2=O)[C@@H](O)[C@@H]1O (stereo partly drawn) as the compound, how does the EC50 [1] read?
**A.** 0.05 µM

**Q.** What about the MST [2] of the same compound?
**A.** 15.5 days

**Q.** And the MST [3]?
**A.** 17 days

**Q.** What about the MST [4] of the same compound?
**A.** 16 days

**Q.** What about the MST [5] of the same compound?
**A.** 10.5 days

**Q.** And the ILS at 25 mg/kg [6]?
**A.** 72.7%

**Q.** What about the ILS at 50 mg/kg [7] of the same compound?
**A.** 88.9%

**Q.** And the ILS at 75 mg/kg [8]?
**A.** 77.8%

**Q.** And the ILS at 100 mg/kg [9]?
**A.** 16.7%

**Q.** And the Activity [10]?
**A.** -0.07 g

**Q.** And the Activity [11]?
**A.** -0.28 g

**Q.** And the Activity [12]?
**A.** -0.71 g

**Q.** And the Activity [13]?
**A.** -1.5 g

**Q.** What about the Drug degradation [14] of the same compound?
**A.** 50%

**Q.** What about the Drug degradation [15] of the same compound?
**A.** 50%

**Q.** What about the remaining at 24 h, 5 umol [16] of the same compound?
**A.** 8%

**Q.** And the Stability [17]?
**A.** Stable

**Q.** And the remaining at 24 h, 5 umol [18]?
**A.** 44%

**Q.** What about the metabolised at 24 h, 5 umol [19] of the same compound?
**A.** 86%

**Q.** What about the metabolised at 24 h, 5 umol [20] of the same compound?
**A.** 39%

**Q.** What does the source list for C[C@]12C=CC(=O)C=C1CC[C@@H]1[C@@H]2C(=O)C[C@@]2(C)[C@H]1CC[C@]2(O)C(=O)CO [PREDNISONE]?
**A.** EC50 [1]: > 100 µM; MST [21]: 9.5 days; ILS at 27 mg/kg [22]: -5%; Activity [23]: -1.01 g

**Q.** For C[C@]12C=CC(=O)C=C1CC[C@@H]1[C@@H]2[C@@H](O)C[C@@]2(C)[C@H]1CC[C@]2(O)C(=O)CO [PREDNISOLONE], which EC50 [1] is on record?
**A.** 100 µM

**Q.** What about the MST [21] of the same compound?
**A.** 9.5 days

**Q.** And the ILS at 27 mg/kg [22]?
**A.** -5%

**Q.** And the Activity [23]?
**A.** -0.85 g
